From publication PMC6379856 (ACS Chemical Biology, 2019)

What was measured:
iNAT = target: T1, iNAT (Homo sapiens, UniProt Q96KN8); test: Competitive ABPP with probe MB064, cytosol proteome of transfected HEK293T cells; assay type: biochemical
T1 sequence (Q96KN8 1-279): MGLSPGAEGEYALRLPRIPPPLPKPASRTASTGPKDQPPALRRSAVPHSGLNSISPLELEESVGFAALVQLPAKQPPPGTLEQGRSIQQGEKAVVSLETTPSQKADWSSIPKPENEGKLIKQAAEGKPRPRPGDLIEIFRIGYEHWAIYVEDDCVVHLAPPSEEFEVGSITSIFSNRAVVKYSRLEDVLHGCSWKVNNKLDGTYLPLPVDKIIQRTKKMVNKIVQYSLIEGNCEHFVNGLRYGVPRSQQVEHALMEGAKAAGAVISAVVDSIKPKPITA

[1] = test system: endogenously expressed serine hydrolases in mouse brain; test: Competitive gel-based ABPP in mouse brain proteomes with FP-TAMRA and MB064; assay type: biochemical
Procedure, shortened: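 Mouse brain membrane and cytosol proteomes were treated with DMSO or test compound at 10 µM. Each was then labelled with MB064 or FP-TAMRA and resolved by SDS-PAGE with fluorescent scanning. Coomassie staining served as the protein loading control.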

PLA2G16 [2] = target: T2, PLA2G16 (Homo sapiens, UniProt P53816); test: Competitive ABPP with probe MB064, cytosol proteome of transfected HEK293T cells; assay type: biochemical
T2 sequence (P53816 1-162): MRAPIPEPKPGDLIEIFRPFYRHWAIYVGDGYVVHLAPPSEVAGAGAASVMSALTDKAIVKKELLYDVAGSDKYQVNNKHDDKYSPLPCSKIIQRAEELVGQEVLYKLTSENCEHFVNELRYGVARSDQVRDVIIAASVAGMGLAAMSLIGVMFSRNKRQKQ

[3] = test system: U2OS cells transfected with human PLA2G16; assay type: cell-based; details: 10 μM, 4 or 8 h, serum-free, in situ
Procedure, shortened: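 U2OS cells transfected with human PLA2G16 were exposed in situ, under serum-free conditions, to DMSO vehicle or test compound at 10 µM for 4 or 8 h. Arachidonic acid levels were then measured. Significance was assessed by Student's t-test.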

RARRES3 = target: T3, RARRES3 (Homo sapiens, UniProt Q9UL19); test: Competitive ABPP with probe MB064, cytosol proteome of transfected HEK293T cells; assay type: biochemical
T3 sequence (Q9UL19 1-164): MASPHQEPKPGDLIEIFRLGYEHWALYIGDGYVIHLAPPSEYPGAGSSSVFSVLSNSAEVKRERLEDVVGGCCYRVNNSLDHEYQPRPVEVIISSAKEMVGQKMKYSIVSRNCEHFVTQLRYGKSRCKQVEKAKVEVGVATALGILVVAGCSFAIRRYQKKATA

PLA2G16 [4] = target: T2, PLA2G16; test: PC-A2 fluorescent substrate assay; assay type: biochemical
Procedure, shortened: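 HEK293T cells overexpressing human PLA2G16 supplied the cytosol proteome used as enzyme source. Test compound was tested over a concentration range in the fluorescent PC-A2 phospholipid substrate assay. Dose–response curves were generated (n = 3).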

[5] = test system: other proteins in brown and white adipose tissue; assay type: biochemical, mouse; details: 10 μM, probe MB064
Procedure, shortened: (§1)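 Cytosol proteomes from freshly isolated mouse white and brown adipose tissue were preincubated with test compound (10 µM) or DMSO. They were then labelled with probe MB064, resolved by SDS-PAGE and fluorescence-scanned. The gels were Western blotted with an anti-PLA2G16 antibody to locate native PLA2G16.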

HepG2 cells = test: Oleic acid-induced lipid droplet formation; assay type: cell-based, human; details: 10 μM, 24 h, oleic acid 100 μM
Procedure, shortened: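 HepG2 cells were given oleic acid (100 µM, 24 h) to induce steatosis and treated in situ with test compound (10 µM, 24 h). Lipid droplets were stained with Adipored. Significance was assessed by Student's t-test.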

endogenous PLA2G16 = target: T4, endogenous PLA2G16 (Mus musculus, UniProt Q8R3U1); test: Competitive ABPP with MB064 in cytosol proteome of mouse WAT and BAT; assay type: biochemical; details: 10 μM
T4 sequence (Q8R3U1 1-162): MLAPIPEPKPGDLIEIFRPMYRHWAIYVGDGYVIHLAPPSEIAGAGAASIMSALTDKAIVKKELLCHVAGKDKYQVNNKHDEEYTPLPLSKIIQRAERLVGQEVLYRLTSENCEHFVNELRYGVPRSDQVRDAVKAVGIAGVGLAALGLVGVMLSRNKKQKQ
Procedure, shortened: as §1

SMILES | IC50 (iNAT) [nM] | selectivity over brain serine hydrolases ([1]; gel-based ABPP assay (Figure S7)) | increase in potency compared to compound 1 in the ABPP-assay (PLA2G16 [2]; PLA2G16) [fold] | PLA2G16-induced increase in arachidonic acid [3] | IC50 (RARRES3) [nM] | Ki (PLA2G16 [4]) [nM] | labeling of other proteins in brown and white adipose tissue [5] | lipid droplet formation induced by oleic acid (HepG2 cells) | labeling of native PLA2G16 by MB064 (endogenous PLA2G16) | labeling of proteins in mouse brain targeted by FP-TAMRA or MB064 ([1]; 10 μM, mouse brain membrane and cytosol proteome) | PLA2G16 labeling by MB064 (library screen) (PLA2G16 [2]; inhibitor at 10 μM, competitive ABPP)
O=C(CCCc1ccccc1)C(=O)NCCc1ccc(Oc2ccc(C(F)(F)F)cn2)cc1 [LEI110, 2-oxo-5-phenyl-N-(4-((5-(trifluoromethyl)pyridin-2-yl)oxy)-phenethyl)pentanamide] | 25.1 | selective | 10 | almost completely abolished | 158 | 20 | not affected | reduction in lipid droplet formation | completely abolished |  | 
O=C(CCc1ccc(Cl)cc1)C(=O)NCCc1ccccc1 [Compound 1, 4-(4-chlorophenyl)-2-oxo-N-phenethylbutan-amide] |  |  |  |  | 631 |  | not affected |  | completely abolished | did not reduce the labeling of any proteins | almost completely abolished
